Calls of active or inactive are those of the source. The calls are words filed in the database; no cut-off is given here.
Tests used:
CAKI-1 = experiment: Growth inhibition of human Caki1 cells; type: functional
Method in brief: (§1)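 NCI 60-human-cancer-cell-line panel, five-dose screen after a preliminary screen. GI50 is the molar concentration giving 50% growth inhibition.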

MCF7 = experiment: Growth inhibition of human MCF7 cells; type: functional; method in brief: as §1
A498 = experiment: Growth inhibition of human A498 cells; type: functional; method in brief: as §1
SN12C = experiment: Growth inhibition of human SN12C cells; type: functional
Method in brief: (§2)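 NCI 60-cell-line panel, five-dose screen; GI50 is the molar concentration giving 50% growth inhibition.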

MDA-MB-231 = experiment: Growth inhibition of human MDA-MB-231 cells; type: functional; method in brief: as §1
SF-268 = experiment: Growth inhibition of human SF268 cells; type: functional; method in brief: as §1
HT-29 = experiment: Growth inhibition of human HT-29 cells; type: functional; method in brief: as §1
[1] = Growth inhibition of human HCC2998 cells; type: functional; conditions: HCC 2998; method in brief: as §1
HOP-62 = experiment: Growth inhibition of human HOP62 cells; type: functional; method in brief: as §1
PC-3 [2] = experiment: Induction of apoptosis in human PC3 cells assessed as formation of mitotic castastrophe at 10 to 100 nM after 72 hrs by Hoechst 33342 staining; type: functional, cell-based
Method in brief: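 PC3 prostate cancer cells were treated 72 h at 10 and 100 nM. Nuclei were stained with Hoechst 33342 and visualized by fluorescence imaging.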

[3] = Growth inhibition of human BT549 cells; type: functional; conditions: BT-549; method in brief: as §1
NCI-H226 = experiment: Growth inhibition of human NCI-H226 cells; type: functional; method in brief: as §1
PC-3 [4] = experiment: Growth inhibition of human PC3 cells after 72 hrs by Alamar Blue assay; type: functional; conditions: PC-3, 72 h
Method in brief: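 PC3 prostate cancer cells and docetaxel-resistant PC3-DR cells were exposed to drug for 72 hours in 96-well format. Viability was read with AlamarBlue dye and GI50 derived. Resistance is the GI50 in PC3-DR over the GI50 in parental PC3.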

U-251 = experiment: Growth inhibition of human U251 cells; type: functional; method in brief: as §2
LLC-PK1 = experiment: Growth inhibition of pig LLC-PK1 cells expressing MDR1 by Alamar Blue assay; type: functional; conditions: Sus scrofa
Method in brief: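 Porcine epithelial L-MDR1 (P-gp expressing) cells and their non-expressing parent line were exposed to compound for 72 h. Viability was read with AlamarBlue dye and GI50 derived. P-gp expression was verified by Western blot with β-actin as loading control. The resistance ratio compares GI50 in MDR1 versus parent cells.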

[5] = Growth inhibition of human Hs578T cells; type: functional; conditions: Hs-578T; method in brief: as §1
RPMI-8226 = experiment: Growth inhibition of human RPMI8226 cells; type: functional; method in brief: as §1
SK-MEL-5 = experiment: Growth inhibition of human SK-MEL-5 cells; type: functional; method in brief: as §1
HCT-116 = experiment: Growth inhibition of human HCT116 cells; type: functional; method in brief: as §1
KM12 = experiment: Growth inhibition of human KM12 cells; type: functional; method in brief: as §1
PC-3 [6] = experiment: Induction of beta tubulin de-stabilization in human PC3 cells at 1 to 100 nM after 24 hrs by DAPI-staining based immunofluorescence assay; type: cell-based
Method in brief: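 PC3 cells were treated 24 h at 1, 10 and 100 nM, then immunostained for beta-tubulin with DAPI nuclear counterstain. Docetaxel (stabilizer) and vinblastine (destabilizer) at 10 nM served as references.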

ACHN = experiment: Growth inhibition of human ACHN cells; type: functional; method in brief: as §1
NCI-H460 = experiment: Growth inhibition of human NCI-H460 cells; type: functional; method in brief: as §1
COLO 205 = experiment: Growth inhibition of human COLO205 cells; type: functional; method in brief: as §1
SK-OV-3 = experiment: Growth inhibition of human SKOV3 cells; type: functional; method in brief: as §2
[7] = Growth inhibition of human HCT15 cells; type: functional; conditions: HCT-15; method in brief: as §1
786-0 = experiment: Growth inhibition of human 786-0 cells; type: functional; method in brief: as §1
[8] = Growth inhibition of human SF539 cells; type: functional; conditions: SF-539; method in brief: as §1
SK-MEL-28 = experiment: Growth inhibition of human SK-MEL-28 cells; type: functional; method in brief: as §1
[9] = Growth inhibition of human EKVX cells; type: functional; method in brief: as §1
SNB-19 = experiment: Growth inhibition of human SNB19 cells; type: functional; method in brief: as §2
M14 = experiment: Growth inhibition of human M14 cells; type: functional; method in brief: as §1
[10] = target: Tubulin beta (Homo sapiens) (UniProt P68371+Q9H4B7+Q13509+P04350+Q3ZCM7+P07437+Q13885+Q9BVA1+Q9BUF5+A6NNZ2); experiment: Inhibition of tubulin beta in human PC3 cells assessed as multiple spindle-poles formation at 100 nM after 24 hrs by DAPI-staining based immunofluorescence assay; type: cell-based; conditions: PC-3
Method in brief: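 PC3 cells were treated 24 h at 100 nM, with docetaxel 100 nM for comparison. Tubulin immunofluorescence with DAPI nuclear counterstain was used to score chromosome overduplication and multiple spindle poles.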

CCRF-CEM = experiment: Growth inhibition of human CCRF-CEM cells; type: functional; method in brief: as §1

COc1cc(/C(C#N)=C/c2cc3ccccc3s2)cc(OC)c1OC
GI50 (CAKI-1): 51.4 nM
GI50 (MCF7): 40.2 nM
GI50 (A498): 28.8 nM
GI50 (SN12C): 68.4 nM
GI50 (MDA-MB-231): 33 nM
GI50 (SF-268): 46.7 nM
GI50 (HT-29): 31.9 nM
GI50 [1]: 16.3 nM
GI50 (HOP-62): 98.9 nM
Activity (PC-3 [2]): Active
GI50 [3]: 36.6 nM
GI50 (NCI-H226): > 100 nM
GI50 (PC-3 [4]): 8.6 nM
GI50 (U-251): 50 nM
GI50 (LLC-PK1): 11.7 nM
GI50 [5]: 42.7 nM
GI50 (RPMI-8226): 28.6 nM
GI50 (SK-MEL-5): 34.4 nM
GI50 (HCT-116): 49.4 nM
GI50 (KM12): 22.2 nM
Activity (PC-3 [6]): Active
GI50 (ACHN): 73.2 nM
GI50 (NCI-H460): 35.9 nM
GI50 (COLO 205): 46.9 nM
GI50 (SK-OV-3): 47.2 nM
GI50 [7]: 46.1 nM
GI50 (786-0): 12.2 nM
GI50 [8]: 24.8 nM
GI50 (SK-MEL-28): > 100 nM
GI50 [9]: 52.1 nM
GI50 (SNB-19): 44 nM
GI50 (M14): 37.9 nM
inhibition [10]: Active
GI50 (CCRF-CEM): 25.1 nM

From ChEMBL document CHEMBL3217724, “Synthesis and evaluation of a series of benzothiophene acrylonitrile analogs as anticancer agents” (Medchemcomm, 2013)
